Here are results for 51 compounds from ChEMBL document CHEMBL3877298, “Discovery of benzimidazole derivatives as modulators of mitochondrial function: A potential treatment for Alzheimer's disease” (Eur J Med Chem, 2017).

Data set [1] has as its target Translocator protein (Mus musculus) (UniProt P50637). The data set can be described thus: Inhibition of TSPO in mouse HT22 cells assessed as protection against amyloid beta (1 to 42)-induced mitochondrial membrane potential loss by measuring recovery of mitochondrial membrane potential at 5 uM preincubated for 10 mins followed by amyloid beta (1 to 42) addition measured every 1 hr for 3 hrs by JC1 staining based fluorescence assay relative to control. Type of data set: cell-based. Also on record: scale not given: the % may be the effect or the level left. To be noted: HT-22. An outline of the steps:
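HT22 cells at 30,000 per well were loaded with 7.5 µM JC-1 in phenol red-free Opti-MEM for 1 h 15 min at 37 °C, then washed. Cells were treated with compound (5 µM) and Aβ1-42 (5 µM); vehicle wells received DMSO. Green (485/535) and red (560/595) fluorescence were read hourly for 3 h. Recovery was normalised between Aβ-damaged (0%) and normal (100%) ratio.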

Data set [2] has the same target. The data set can be described thus: Inhibition of TSPO in mouse HT22 cells assessed as protection against amyloid beta (1 to 42)-induced mitochondrial membrane potential loss by measuring recovery of ATP production at 5 uM preincubated for 10 mins followed by amyloid beta (1 to 42) addition measured after 7 hrs by luciferase reporter gene assay relative to control. Also on record: scale not given: the % may be the effect or the level left. The class given is cell-based. To be noted: HT-22. An outline of the steps: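 HT22 cells at 7000 per well were given compound (5 µM) for 10 min at 37 °C, then Aβ1-42 (5 µM) or DMSO vehicle, and incubated 7 h. Cells were washed, lysed in 1% Triton X-100, and protein-equalised by BCA. ATP was measured by luciferin/luciferase luminescence and normalised to vehicle.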
(In general: Reporter assays use an easily measured gene product as a stand-in for the process of interest.)

The nature of data set [3]: Cytotoxicity against mouse HT22 cells assessed as cell viability at 5 uM after 24 hrs by MTT assay relative to control. The class given is toxicity, HT-22. The conditions noted are these: read-out: Activity. An outline of the steps: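 MTT was added for 2 h, then solubilising solution (10% Triton X-100 in isopropanol with 0.1 M HCl) for 2 h more. Absorbance read at 560 nm; % inhibition normalised to vehicle, and viability taken from compound-only wells.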
On the technique in general: Tetrazolium assays rely on reduction of a dye to a coloured formazan, in cell work by metabolically active cells.

The target of data set [4] is Translocator protein (Mus musculus) (UniProt P50637). The data set can be described thus: Inhibition of TSPO in mouse HT22 cells assessed as inhibition of amyloid beta (1 to 42)-induced toxicity at 5 uM after 24 hrs by MTT assay relative to control. The conditions noted are these: HT-22. The class given is cell-based. An outline of the steps:
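HT22 cells at 5000 per well were treated with compound (5 µM), with or without Aβ1-42 (5 µM), for 24 h at 37 °C. MTT was added for 2 h, then solubilising solution (10% Triton X-100 in isopropanol with 0.1 M HCl) for 2 h more. Absorbance read at 560 nm; % inhibition normalised to vehicle, and viability taken from compound-only wells.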

The target is the same in data set [5]. The data set can be described thus: Inhibition of TSPO in mouse HT22 cells assessed as inhibition of amyloid beta (1 to 42)-induced ROS generation at 5 uM after 6 hrs by DCFDA staining based fluorescence assay relative to control. Type of data set: cell-based. The conditions noted are these: HT-22.

Translocator protein (Mus musculus), sequence (P50637 whole entry, looked up): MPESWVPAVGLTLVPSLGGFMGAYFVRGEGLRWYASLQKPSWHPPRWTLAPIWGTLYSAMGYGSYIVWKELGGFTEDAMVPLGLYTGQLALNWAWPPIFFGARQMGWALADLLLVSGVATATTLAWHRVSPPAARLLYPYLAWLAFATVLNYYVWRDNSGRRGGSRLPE

On to `CN1CCC(NC(=O)c2ccc(Cn3c(Cc4c(Cl)cccc4Cl)nc4ccccc43)cc2)CC1`, for which the Activity in data set [1] turned out to be 81%; in data set [2] it was 8%. The viability at 24 h, 5 µM in data set [3] was 94%.

As for `Cc1ccc(C(C)C)cc1NC(=O)Cn1c(-c2ccccc2)nc2ccccc21`, the Activity worked out at 63% in data set [1] and 19% in data set [2]. Besides, in data set [3], the viability at 24 h, 5 µM was 67%.

On to `Cc1ccc(C(C)C)cc1NC(=O)Cn1c(-c2cc(Cl)ccc2Cl)nc2ccccc21`, for which the Activity in data set [1] was determined as 91%; in data set [2], 0%. Besides, the viability at 24 h, 5 µM in data set [3] came to 93%.

Turning to `Cc1ccc(Cn2c(SCc3ccc(F)cc3)nc3ncccc32)cc1`, in data set [1], the Activity turned out to be 15%.

On to `COc1ccc(OC)c(Cc2nc3ccccc3n2CC(=O)Nc2cc(C(C)C)ccc2C)c1`, for which the Activity was 81% in data set [1] and 0% in data set [2]. The viability at 24 h, 5 µM in data set [3] worked out at 96%.

Regarding `COc1ccc(NC(=O)Cn2c(SCc3cc(C)ccc3C)nc3ccncc32)c(OC)c1OC`, in data set [1], the Activity is 43%.

For `CCN1CCCC1CNC(=O)c1ccc(Cn2c(CC(=O)Nc3cc(C(C)C)ccc3C)nc3ccccc32)cc1` (stereo unspecified), the Activity in data set [1] amounted to 68%.

On to `O=C(NCCN1CCCCC1)c1ccc(Cn2c(Cc3c(Cl)cccc3Cl)nc3ccccc32)cc1`, for which the Activity in data set [1] stood at 89%; in data set [2] it was 4%. For the same compound, in data set [3], the viability at 24 h, 5 µM came out at 87%.

As for `Cc1ccc(C(C)C)cc1NC(=O)Cc1nc2ccccc2n1Cc1ccc(C(=O)NCCCN(C)C)cc1`, the results for the Activity in data set [1] and in data set [2] were 68% and 14%, respectively. In data set [3], the viability at 24 h, 5 µM is 97%.

With `CN1CCN(CCCNC(=O)c2ccc(Cn3c(Cc4c(Cl)cccc4Cl)nc4ccccc43)cc2)CC1`, the Activity in data set [1] stood at 86%.

`COc1ccc(NC(=O)Cn2c(SCc3ccc(C)cc3)nc3ccncc32)c(OC)c1OC`: the Activity in data set [1] was determined as 27%.

`Cc1ccc(C(C)C)cc1NC(=O)Cn1c(Cc2ccccc2)nc2ccccc21`: the Activity in data set [1] was 24%.

In the case of `CC(C)(C)c1cc(NC(=O)Cn2c(-c3ccccc3)nc3ccccc32)cc(C(C)(C)C)c1`, the Activity in data set [1] came out at 86%; in data set [2], 4%. Further, the viability at 24 h, 5 µM in data set [3] was found to be 71%.

As to `COc1ccc(OC)c(-c2nc3ccccc3n2CC(=O)Nc2cc(Oc3ccc(-c4ccccc4)cc3)ccc2F)c1`, the Activity in data set [1] was 0%.

Turning to `COc1ccc(OC)c(Cc2nc3ccccc3n2CC(=O)Nc2cc(Cl)cc(Cl)c2)c1`, the Activity in data set [1] is 68%; in data set [2] it was 94%. In data set [3], the viability at 24 h, 5 µM was 81 to 82%. Also, the inhibition (in general, the change of the read-out against control, counted positive when it falls) in data set [4] is 12%; in data set [5], 0%.

As to `CCCSCCNC(=O)c1ccc(Cn2c(SCc3ccccc3)nc3ncccc32)cc1`, the Activity in data set [1] was 23%.

Turning to `O=C(Cn1c(-c2cc(Cl)ccc2Cl)nc2ccccc21)Nc1cc(Cl)cc(Cl)c1`, the Activity amounted to 91% in data set [1] and 0% in data set [2]. Moreover, in data set [3], the viability at 24 h, 5 µM was determined as 107%.

With `O=C(NCCCc1ccco1)c1ccc(Cn2c(SCc3ccc(F)cc3)nc3ncccc32)cc1`, the Activity in data set [1] came to 52%.

For `O=C(Cn1c(Cc2ccccc2)nc2ccccc21)Nc1cc(Oc2ccc(-c3ccccc3)cc2)ccc1F`, the Activity in data set [1] turned out to be 0%.

On to `CCCN(CCC)C(=O)Cn1c(SCc2cccc(Cl)c2)nc2ccncc21`, for which the Activity in data set [1] worked out at 34%.

Regarding `O=C(NCCCN1CCCC1)c1ccc(Cn2c(Cc3c(Cl)cccc3Cl)nc3ccccc32)cc1`, the Activity in data set [1] amounted to 79%; in data set [2] it was 31%. In data set [3], the viability at 24 h, 5 µM is 100 to 101%. The figures for the inhibition in data set [4] and in data set [5] were 12% and 15%, respectively.

With `O=C(Cn1c(-c2cc(Cl)ccc2Cl)nc2cc(Cl)ccc21)Nc1cc(Cl)cc(Cl)c1`, the Activity in data set [1] came to 77%.

On to `COc1ccc(OC)c(-c2nc3ccccc3n2CC(=O)Nc2cc(C(C)C)ccc2C)c1`, for which, in data set [1], the Activity was 41%.

Regarding `CN(C)C(=O)c1ccc(Cn2c(Cc3c(Cl)cccc3Cl)nc3ccccc32)cc1`, the Activity in data set [1] was found to be 73%.

With `O=C(Cn1c(SCc2ccc(F)cc2)nc2ncccc21)Nc1ccc2c(c1)OCO2`, the Activity in data set [1] was -7%.

Consider `Cc1cccc(C(C)(C)C)c1NC(=O)Cn1c(-c2ccccc2)nc2ccccc21`, for which the Activity in data set [1] came out at 65%; in data set [2], 55%. Further, in data set [3], the viability at 24 h, 5 µM fell in the range of 65 to 95%. For the same compound, the inhibition in data set [4] was determined as 16%; in data set [5] it was 0%.

`O=C(Cn1c(-c2ccccc2)nc2ccccc21)Nc1cc(Cl)cc(Cl)c1`: in data set [1], the Activity is 69%.

As to `CC[C@@H](C(=O)Nc1ccccc1OC)n1c(SCc2ccc(C)cc2)nc2ccncc21`, in data set [1], the Activity was 43%.

For the compound `Cc1c(Cl)cccc1NC(=O)Cn1c(SCc2ccccc2F)nc2ccncc21`, the Activity in data set [1] worked out at 30%.

Regarding `O=C(CCn1c(-c2ccc(Cl)cc2)nc2ccccc21)Nc1ccccc1F`, the Activity in data set [1] is 65%.

`COc1ccc(CC(=O)Cn2c(SCc3ccc(F)cc3)nc3ccncc32)c(OC)c1`: the Activity in data set [1] came to 34%.

For the compound `CCCSCCCNC(=O)c1ccc(CSc2nc3ncccc3n2Cc2cccc(C)c2)cc1`, the Activity in data set [1] came out at 58%.

In the case of `O=C(NCCN1CCOCC1)c1ccc(Cn2c(SCc3ccc(F)cc3)nc3ncccc32)cc1`, in data set [1], the Activity worked out at 47%.

For the compound `O=C(NCCCc1cccs1)c1ccc(Cn2c(SCc3ccc(F)cc3)nc3ncccc32)cc1`, the Activity in data set [1] came out at 46%.

Take `Cc1cccc(C(C)(C)C)c1NC(=O)Cn1c(-c2cc(Cl)ccc2Cl)nc2ccccc21`: the Activity in data set [1] was determined as 41%.

Consider `CC(C)(C)c1cc(NC(=O)Cn2c(Cc3ccccc3)nc3ccccc32)cc(C(C)(C)C)c1`, for which the Activity in data set [1] was found to be 29%.

Take `Cc1ccc(C(C)C)c(OC[C@H](O)Cn2c(Cc3ccccc3)nc3ccccc32)c1`: the Activity in data set [1] was found to be 53%.

`CC(C)(C)c1cc(NC(=O)Cn2c(Cc3ccc(Cl)c(Cl)c3)nc3ccccc32)cc(C(C)(C)C)c1`: the Activity in data set [1] was 42%.

Regarding `CCN1CCCC1CNC(=O)c1ccc(Cn2c(SCc3ccc(F)cc3)nc3ncccc32)cc1` (stereo unspecified), in data set [1], the Activity was found to be 61%.

For `CCN(CC)CCCNC(=O)c1ccc(Cn2c(SCc3ccc(F)cc3)nc3ncccc32)cc1`, the Activity in data set [1] turned out to be 38%.

`O=C(NCCN1CCCCC1)c1ccc(Cn2c(SCc3ccc(F)cc3)nc3ncccc32)cc1`: in data set [1], the Activity turned out to be 45%.

Take `Cc1ccc(C(C)C)cc1NC(=O)Cn1c(Cc2ccc(Cl)c(Cl)c2)nc2ccccc21`: in data set [1], the Activity was found to be 57%.

For the compound `CCC1CCCCN1C(=O)Cn1c(SCc2cccc(C(F)(F)F)c2)nc2ncccc21` (stereo unspecified), the Activity in data set [1] came to 25%.

With `Cc1cccc(C(C)(C)C)c1NC(=O)Cn1c(Cc2ccccc2)nc2ccccc21`, the Activity in data set [1] came out at 38%.

On to `O=C(c1ccc(CSc2nc3ncccc3n2Cc2ccc(F)cc2)cc1)N1CCCCC1`, for which, in data set [1], the Activity amounted to 37%.

As to `CCCN(CCC)C(=O)Cn1c(SCc2ccc(F)cc2)nc2ccccc21`, the results for the Activity in data set [1] and in data set [2] were 57% and 20%, respectively.

On to `C=CCN(C(=O)Cn1c(SCc2ccc(F)cc2)nc2ccncc21)c1ccccc1`, for which the Activity in data set [1] was -1%.

`Cc1ccc(C(C)C)cc1NC(=O)Cc1nc2ccccc2n1Cc1ccc(C(=O)NCCCN2CCCCC2)cc1`: the results for the Activity in data set [1] and in data set [2] were 80% and 23%, respectively. The viability at 24 h, 5 µM in data set [3] stood at 100%.

Turning to `O=C(Cn1c(-c2cc(Cl)ccc2Cl)nc2ccc(Cl)cc21)Nc1cc(Cl)cc(Cl)c1`, in data set [1], the Activity was found to be 18%.

Turning to `Cc1ccc(C(C)C)cc1NC(=O)Cn1c(-c2cc(Cl)ccc2Cl)nc2cc(Cl)ccc21`, the Activity in data set [1] is 60%; in data set [2], 3%. Besides, the viability at 24 h, 5 µM in data set [3] was found to be 78%.

For the compound `O=C(NCCCN1CCOCC1)c1ccc(Cn2c(Cc3c(Cl)cccc3Cl)nc3ccccc32)cc1`, the Activity was 76% in data set [1] and 1% in data set [2]. For the same compound, the viability at 24 h, 5 µM in data set [3] was found to be 98%.
